The values that follow come from ChEMBL document CHEMBL5107979, “Encoding BRAF inhibitor functions in protein degraders” (RSC Med Chem, 2022).

What is called chromatographic logD is lipophilicity estimated from chromatographic retention. Lower therefore signals a more hydrophilic compound. As usually defined, the IC50 is the point on the concentration scale where inhibition reaches its midpoint.

Calls of active or inactive are those of the source. The calls are words filed in the database; no cut-off is given here.

Data set [1] in a line: Distribution coefficient, logD of compound at pH 7.4 by chromatographic method. The format is physicochemical. Conditions: octanol/water. In a few lines: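 Chromatographic retention-time method at pH 7.4, calibrated against six reference drugs (atenolol, metoprolol, labetalol, diltiazem, triphenylene, permethrin) of known logD7.4 (R² = 0.99); mean analyte retention times converted via calibration line. At least two independent measurements per analyte.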

Data set [2] can be described thus: Plasma protein binding in human at 0.5 mg/ml by HPLC analysis. The format is ADME, cell-free. The note with it: read-out: PPB (converted). In a few lines: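 HSA column (50 × 3 mm, 5 μm), 30 °C; samples 0.5 mg/mL in MeCN/DMSO 9:1, 2 μL injected. 50 mM ammonium acetate pH 7.4 to 30% iPrOH gradient over 5.4 min, held to 18 min; 1.0 mL/min, UV 254 nm. Log retention times calibrated to ten reference drugs' logK (R² = 0.94), converted to %PPB.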

The target in data set [3] is Serine/threonine-protein kinase B-raf (Homo sapiens, UniProt P15056, V600E). Kind of data set: Inhibition of BRAF V600E mutant (unknown origin) using MEK1 (K97R) as substrate in presence of [gamma-33P]ATP by radiometric assay.
Chain of Serine/threonine-protein kinase B-raf (P15056 2-766 V600E limits assumed): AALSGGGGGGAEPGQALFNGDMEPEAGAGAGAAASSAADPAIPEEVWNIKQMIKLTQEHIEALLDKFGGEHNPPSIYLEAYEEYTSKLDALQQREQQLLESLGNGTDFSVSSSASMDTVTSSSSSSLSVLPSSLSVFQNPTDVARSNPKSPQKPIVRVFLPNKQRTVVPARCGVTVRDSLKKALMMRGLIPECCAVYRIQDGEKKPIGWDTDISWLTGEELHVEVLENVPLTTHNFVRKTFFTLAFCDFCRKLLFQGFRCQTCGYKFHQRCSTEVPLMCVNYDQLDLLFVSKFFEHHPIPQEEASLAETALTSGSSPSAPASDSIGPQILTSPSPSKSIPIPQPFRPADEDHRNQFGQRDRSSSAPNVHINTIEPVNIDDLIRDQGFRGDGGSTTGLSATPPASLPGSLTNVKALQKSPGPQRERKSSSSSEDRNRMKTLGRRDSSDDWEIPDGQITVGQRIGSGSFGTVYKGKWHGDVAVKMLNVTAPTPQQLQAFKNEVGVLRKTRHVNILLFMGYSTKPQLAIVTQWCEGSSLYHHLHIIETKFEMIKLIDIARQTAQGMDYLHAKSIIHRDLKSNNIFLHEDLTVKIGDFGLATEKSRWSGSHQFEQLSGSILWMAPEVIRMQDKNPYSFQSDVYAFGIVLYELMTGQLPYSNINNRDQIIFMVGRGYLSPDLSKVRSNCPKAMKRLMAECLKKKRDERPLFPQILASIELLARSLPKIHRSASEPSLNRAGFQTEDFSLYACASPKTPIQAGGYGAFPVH
In data set [4] the test system is von Hippel-Lindau disease tumor suppressor/Serine/threonine-protein kinase B-raf (Homo sapiens), P15056+P40337 [V600E]. Put plainly: Protac activity at VHL/BRAF V600E mutant degradation in human SK-MEL-28 cells harboring wild type NRAS assessed as remaining BRAF V600E level at 1 uM incubated for 4 hrs by densitometric analysis. Type of data set: cell-based. Summed up:
(§1)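 SK-MEL-28 melanoma cells (STR-authenticated, mycoplasma-free) in DMEM + 10% FCS, 37°C, 5% CO2; 100,000 cells/well seeded, grown 48 h, then compound-treated as indicated. Lysis in D0.4 buffer (HEPES pH 7.5, 0.4 M KCl, Triton X-100, EDTA) with protease/phosphatase inhibitors. Lysates run on 4-12% Bis-Tris gels and blotted to PVDF. LI-COR imaging; BRAF densitometry normalised to loading control, expressed relative to DMSO.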

The test system of data set [5] is SK-MEL-28. Kind of data set: Inhibition of ERK signalling pathway in human SK-MEL-28 cells harboring BRAF V600E mutant/wild type NRAS assessed as reduction in phosphorylated ERK level at 0.1 to 10 uM incubated for 4 hrs by densitometric analysis. The format is cell-based. The note with it: dose 0.1-10 µM. In a few lines:
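SK-MEL-28 melanoma in DMEM/10% FCS, plated 100,000 cells/well, grown 48 h, treated 4 h at indicated doses. Lysates (HEPES pH 7.5, 0.4 M KCl, 0.4% Triton X-100, protease/phosphatase inhibitors) immunoblotted on PVDF, imaged by LI-COR; densitometry normalised to loading control, relative to DMSO; mean of five independent repeats for dose-response.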

The test system of data set [6] is von Hippel-Lindau disease tumor suppressor/Serine/threonine-protein kinase B-raf (Homo sapiens), P15056+P40337 [V600E]. Kind of data set: Protac activity at VHL/BRAF V600E mutant degradation in human SK-MEL-28 cells harboring wild type NRAS assessed as remaining BRAF V600E level at 10 uM incubated for 24 hrs by densitometric analysis. Type of data set: cell-based. Summed up: as §1

The test system of data set [7] is SK-MEL-28. Kind of data set: Anticancer activity against human SK-MEL-28 cells assessed as reduction in cell viability incubated for 120 hrs by CellTiter-Glo luminescent assay. The format is functional, cell-based. Summed up:
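SK-MEL-28 in DMEM with 10% FCS, 37°C, 5% CO2; seeded 400 cells/well in 384-well plates. T0 CellTiter-Glo reading taken at 24 h on a parallel plate; compounds dispensed acoustically, 5 days incubation, then CellTiter-Glo luminescence. Normalised to DMSO; GI50 by four-parameter log(inhibitor) vs response fit; mean±s.d., n=3.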
(In general: In ATP-based viability assays light output follows the ATP content of the culture.)

Data set [8] concerns von Hippel-Lindau disease tumor suppressor/Serine/threonine-protein kinase B-raf (Homo sapiens), P15056+P40337 [V600E]. Kind of data set: Protac activity at VHL/BRAF V600E mutant degradation in human SK-MEL-28 cells harboring wild type NRAS assessed as remaining BRAF V600E level at 0.1 to 10 uM incubated for 4 hrs by densitometric analysis. Type of data set: cell-based. The note with it: dose 0.1-10 µM. Summed up: as §1

Data set [9] deals with SK-N-AS. Kind of data set: Effect on ERK signalling pathway in human SK-N-AS harboring wild type BRAF/NRAS […] mutant assessed as BRAF level at 0.1 to 10 uM incubated upto 24 hrs by western blot analysis. Type of data set: functional, cell-based. Conditions: dose 0.1-10 µM. Summed up:
(§2)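 SK-N-AS neuroblastoma (NRAS mutant), DMEM/10% FCS, plated 100,000 cells/well, grown 48 h, then treated 4 h at indicated doses or 24 h at 10 μM. Lysed in HEPES pH 7.5/KCl/Triton buffer with protease and phosphatase inhibitors; SDS-PAGE, PVDF transfer, LI-COR imaging; densitometry normalised to loading control, relative to DMSO.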

The test system of data set [10] is SK-N-AS. Kind of data set: Effect on ERK signalling pathway in human SK-N-AS harboring wild type BRAF/NRAS […] mutant assessed as phosphorylated ERK level at 0.1 to 10 uM incubated upto 24 hrs by western blot analysis. The format is functional, cell-based. Conditions: dose 0.1-10 µM. Summed up: as §2

In turn, `CCCS(=O)(=O)Nc1ccc(F)c(C(=O)c2c[nH]c3ncc(-c4ccc(C(=O)NCCOCCOCCOCCOc5cc(-c6scnc6C)ccc5CNC(=O)[C@@H]5C[C@@H](O)CN5C(=O)[C@H](C(C)C)N5Cc6ccccc6C5=O)cc4)cc23)c1F` had a chromatographic logD in data set [1] of 2.5. Further, the fraction unbound at 0.5 mg/ml in data set [2] was 0.04. The IC50 in [3] was determined as 3.4 nM. The Remaining BRAF V600E level in data set [4] turned out to be 73%. Moreover, the inhibition result in the data set with SK-MEL-28 [5] was “Active”.
For `CCCS(=O)(=O)Nc1ccc(F)c(C(=O)c2c[nH]c3ncc(-c4ccc(C(=O)NCCOCCOCCOCCCCC(=O)N[C@H](C(=O)N5C[C@H](O)C[C@H]5C(=O)NCc5ccc(-c6scnc6C)cc5)C(C)(C)C)cc4)cc23)c1F` the same measures were 2.4, 0.05, 0.31 nM, more than 95% and “Active”.
For `CCCS(=O)(=O)Nc1ccc(F)c(C(=O)c2c[nH]c3ncc(-c4ccc(CNC(=O)CCCCOCCOCCOCCOc5cc(-c6scnc6C)ccc5CNC(=O)[C@@H]5C[C@@H](O)CN5C(=O)[C@H](C(C)C)N5Cc6ccccc6C5=O)cc4)cc23)c1F` the same measures were 2.7, 0.04, 3.8 nM, 77% and “Active”.
As to `CCCS(=O)(=O)Nc1ccc(F)c(C(=O)c2c[nH]c3ncc(-c4ccc(C(=O)NCCOCCOCC(=O)N[C@H](C(=O)N5C[C@H](O)C[C@H]5C(=O)NCc5ccc(-c6scnc6C)cc5)C(C)(C)C)cc4)cc23)c1F`, the chromatographic logD in [1] came out at 2.3. In addition, the fraction unbound at 0.5 mg/ml in [2] was 0.05. The IC50 in data set [3] came to 8.5 nM. Further, the Remaining BRAF V600E level in [4] was more than 95%. In the data set on SK-MEL-28 [5], the inhibition result is “Active”.
Take `O=C1Nc2ccc(I)cc2C1=Cc1cc(Br)c(O)c(Br)c1` [GW305074X]: in data set [1], the chromatographic logD worked out at 2.3.
For the molecule `CCN(C)S(=O)(=O)Nc1ccc(F)c(C(=O)c2c[nH]c3ncc(-c4cnc(N5CCN(CC(=O)N[C@H](C(=O)N6C[C@H](O)C[C@H]6C(=O)N[C@@H](C)c6ccc(-c7scnc7C)cc6)C(C)(C)C)CC5)nc4)cc23)c1F`, in [1], the chromatographic logD was 3.2. The fraction unbound at 0.5 mg/ml in data set [2] was 0.04. Also, the Remaining BRAF V600E level in data set [4] was more than 95%.
`CCN(C)S(=O)(=O)Nc1ccc(F)c(C(=O)c2c[nH]c3ncc(-c4ccc(N5CCN(CC(=O)N[C@H](C(=O)N6C[C@H](O)C[C@H]6C(=O)NCc6ccc(-c7scnc7C)cc6)C(C)(C)C)CC5)cc4)cc23)c1F` returned a chromatographic logD in data set [1] of 3.2. Also, the fraction unbound at 0.5 mg/ml in data set [2] was 0.04. Moreover, the Remaining BRAF V600E level in [4] is 52%. Further, the outcome (in [6]; in the data set with SK-MEL-28 [7]) was Active.
`CCCS(=O)(=O)Nc1ccc(F)c(C(=O)c2c[nH]c3ncc(-c4ccc(C(=O)NCCCCCCOCCCCCOCCCCC(=O)N[C@H](C(=O)N5C[C@H](O)C[C@H]5C(=O)NCc5ccc(-c6scnc6C)cc5)C(C)(C)C)cc4)cc23)c1F`: in data set [1], the chromatographic logD amounted to 3.7. Besides, the fraction unbound at 0.5 mg/ml in data set [2] was 0.04. Moreover, the IC50 in data set [3] was determined as 48 nM. For the same molecule, the Remaining BRAF V600E level in data set [4] was more than 95%. Moreover, the inhibition entry in the data set with SK-MEL-28 [5] is “Active”.
In the same order, the values of `CCCS(=O)(=O)Nc1ccc(F)c(C(=O)c2c[nH]c3ncc(-c4ccc(CNC(=O)CCCCOCCCCOCCCCOc5cc(-c6scnc6C)ccc5CNC(=O)[C@@H]5C[C@@H](O)CN5C(=O)[C@H](C(C)C)N5Cc6ccccc6C5=O)cc4)cc23)c1F` are 3.6, 0.04, 10 nM, 77% and “Active”.
In data set [1], `CCCS(=O)(=O)Nc1ccc(F)c(C(=O)c2c[nH]c3ncc(-c4ccc(N5CCN(CC(=O)N[C@H](C(=O)N6C[C@H](O)C[C@H]6C(=O)NCc6ccc(-c7scnc7C)cc6)C(C)(C)C)CC5)cc4)cc23)c1F` had a chromatographic logD of 2.9. For the same molecule, in [2], the fraction unbound at 0.5 mg/ml was 0.04. Further, the Remaining BRAF V600E level in data set [4] was 46%. Moreover, the result (in [8]; in the data set on SK-N-AS [9]; with SK-N-AS [10]) was Active.
